The values below come from ChEMBL document CHEMBL5715960, “Epigenetic Co-Deregulation of EZH2/TET1 is a Senescence-Countering, Actionable Vulnerability in Triple-Negative Breast Cancer” (Theranostics, 2019).

The test system of data set [1] is MDA-MB-231. Kind of data set: Antiproliferative activity against human MDA-MB-231 cells assessed as increase in global H3K9me3 expression level by immunoblot analysis. The data set is classed as functional, cell-based. The gist of the method:
(§1)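 Cells exposed to GSK343 at 2 µM (standard level unless stated otherwise), lysed and immunoblotted; α-tubulin and total H3 as loading controls.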
Background: In western blotting, separated proteins are transferred to a membrane and probed.

Data set [2] has as its system MDA-MB-436. In words: Antiproliferative activity against human MDA-MB-436 cells assessed as increase in global H3K9me3 expression level by immunoblot analysis. The data set is classed as functional, cell-based. The gist of the method:
as §1

A further data set deals with BT-474. Kind of data set: Antiproliferative activity against human BT-474 cells assessed as increase in global H3K9me3 expression level by immunoblot analysis. The data set is classed as toxicity, cell-based. In outline: as §1
For a further data set, the system named is MCF7. Kind of data set: Antiproliferative activity against human MCF7 cells assessed as increase in global H3K9me3 expression level by immunoblot analysis. In kind it is toxicity, cell-based. In outline: as §1
Data set [3] concerns MDA-MB-231. Kind of data set: Cytotoxicity against human MDA-MB-231 cells upto 0.5 ug/ml. In kind it is functional, cell-based. Conditions: dose <= 0.5 µg/ml.
Data set [4] concerns MDA-MB-436. In words: Cytotoxicity against human MDA-MB-436 cells upto 0.5 ug/ml. The data set is classed as functional, cell-based. Conditions: dose <= 0.5 µg/ml.

The source made the active and inactive calls. No cut-off for these calls is given here.

In the case of `Nc1nccc2c1ncn2[C@@H]1C=C(CO)[C@@H](O)[C@H]1O`, the result with MDA-MB-231 [1] was Active. Also, the outcome in the data set with MDA-MB-436 [2] was inactive. Further, the Activity result in the data set with BT-474 and in the data set on MCF7 was “Non-Toxic” in each case.
As to `COc1cccc2c1C(=O)c1c(O)c3c(c(O)c1C2=O)C[C@@](O)(C(=O)CO)C[C@@H]3O[C@H]1C[C@H](N)[C@H](O)[C@H](C)O1`, the outcome with MDA-MB-231 [3] and in the data set on MDA-MB-436 [4] was inactive.
